In PMC9851031 (ACS Omega, 2023):

What was measured:
Assay type in all cases: in vivo
Swiss albino mice = test: Acute toxicity; conditions: for number of animals dead/tot number of animals tested: i.p., observed 24 h
Outline: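 Albino mice, five per cage, on a 12 h light/dark cycle, fasted overnight. Acute toxic-class testing followed OECD 423. Deaths and signs of toxicity were recorded after dosing to estimate the median lethal dose.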

[1] = test system: MES-induced seizure in albino mice; test: Maximum electroshock; conditions: i.p. in mice, 4.0 h; doses 30, 100, 300 mg/kg
Outline: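 Albino mice, fasted overnight, received test compound i.p. in PEG-200 at 30, 100 and 300 mg/kg. Electroshock was 60-cycle alternating current, 50 mA for 0.25 s, delivered via ear-clip electrodes, with testing at 0.5 and 4 h after dosing. Protection meant abolition of hind limb tonic extension. The minimum dose protecting more than half of animals (n = 5) was recorded.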

albino mice = test: Rotarod neurotoxicity test; conditions: doses 30, 100, 300 mg/kg; for neurotoxicity minimum dose: i.p. in mice
Outline: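 Albino mice of either sex, housed five per cage on a 12 h light/dark cycle and fasted overnight, were first trained to balance on a 3.2 cm diameter rod turning at 6 rpm. Trained mice then received test compound i.p. in PEG-200 at 30, 100 or 300 mg/kg. Neurotoxicity was scored as failure to stay on the rod for at least 1 min in each of three successive trials.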

mice = test: Antidepressant activity: locomotor activity by actophotometer; conditions: for depressant effect (in words): actophotometer, 100 mg/kg; for % reduction in locomotor activity / locomotor activity score, after treatment means ± SEM: n = 5, 5 min
Outline: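 Actophotometer test in mice. Test compound at 100 mg/kg or diazepam standard was given intraperitoneally. Locomotor activity scores were taken at baseline and after treatment over a 5 min span, n = 5. Percent reduction in locomotor activity was calculated against control. Data are mean ± SEM, analysed by one-way ANOVA with Dunnett's test.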

[2] = test system: scPTZ-induced seizure in albino mice; test: Subcutaneous pentylenetetrazole; conditions: Mus musculus, ip, 4 h, read-out: scPTZ minimum dose for antiepileptic potential
Outline: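 Overnight-fasted albino mice were dosed i.p. with test compound in PEG-200 at 30, 100 and 300 mg/kg and observed at 0.5 and 4 h. Pentylenetetrazole was injected subcutaneously in the posterior midline. Protection meant no clonic spasm episode lasting 5 s, n = 5 per group. The minimum protective dose was reported.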

[3] = 100 mg/kg, after a few minutes of administration

Compound | number of animals dead/tot number of animals tested (Swiss albino mice; dosage 5 mg/kg) | number of animals dead/tot number of animals tested (Swiss albino mice; dosage 30 mg/kg) | number of animals dead/tot number of animals tested (Swiss albino mice; dosage 100 mg/kg) | number of animals dead/tot number of animals tested (Swiss albino mice; dosage 300 mg/kg) | HLTE (MES) minimum dose for antiepileptic potential [1] | neurotoxicity minimum dose (albino mice; 0.5 h) | neurotoxicity minimum dose (albino mice; 4.0 h) | acute toxicity observation (Swiss albino mice; [3]) | acute toxicity observation (Swiss albino mice; 300 mg/kg body weight, 24 h) | neurotoxicity (in words) (albino mice) | depressant effect (in words) (mice) | % reduction in locomotor activity (mice; dose 100 mg/kg) | locomotor activity score, after treatment means ± SEM (mice; dose 100 mg/kg) | % reduction in locomotor activity (mice; 4 mg/kg (intraperitoneally)) | locomotor activity score, after treatment means ± SEM (mice; 4 mg/kg (intraperitoneally)) | minimal effective dose [2]
COc1ccc(-c2nc3ccccc3s2)cc1OCc1nnc(-c2ccc(N)cc2)o1 [6a, 4-[5-(5-Benzothiazol-2-yl-2-methoxy-phenoxymethyl)-[1,3,4]oxadiazol-2-yl]-phenylamine] | 0/3 | 0/3 | 0/3 | 0/3 |  |  |  |  |  |  |  |  |  |  |  | 
COc1ccc(-c2nnc(COc3cc(-c4nc5ccccc5s4)ccc3OC)o2)cc1 [6b, 2-{4-Methoxy-3-[5-(4-methoxy-phenyl)-[1,3,4]oxadiazol-2-ylmethoxy]-phenyl}-benzothiazole] | 0/3 | 0/3 | 0/3 | 0/3 | failed to exhibit activity |  |  |  |  |  |  |  |  |  |  | 
COc1ccc(-c2nc3ccccc3s2)cc1OCc1nnc(-c2ccc(Br)cc2)o1 [6c, 2-{3-[5-(4-Bromo-phenyl)-[1,3,4]oxadiazol-2-ylmethoxy]-4-methoxy-phenyl}-benzothiazole] | 0/3 | 0/3 | 1/3 | 2/3 | failed to exhibit activity | 300 mg/kg | 300 mg/kg | slight spasmodic behavior | mortality with involuntary movements |  |  |  |  |  |  | 
COc1ccc(-c2nc3ccccc3s2)cc1OCc1nnc(-c2ccccc2)o1 [6d, 2-[4-Methoxy-3-(5-phenyl-[1,3,4]oxadiazol-2-ylmethoxy)-phenyl]-benzothiazole] | 0/3 | 0/3 | 0/3 | 2/3 |  |  |  |  | mortality with involuntary movements |  |  |  |  |  |  | 
COc1ccc(-c2nc3ccccc3s2)cc1OCc1nnc(Cc2ccccc2)o1 [6e, 2-[3-(5-Benzyl-[1,3,4]oxadiazol-2-ylmethoxy)-4-methoxy-phenyl]-benzothiazole] | 0/3 | 0/3 | 1/3 | 1/3 |  |  |  | slight spasmodic behavior | mortality with involuntary movements |  |  |  |  |  |  | 
COc1ccc(-c2nc3ccccc3s2)cc1OCc1nnc(-c2ccc(Cl)cc2)o1 [6g, 2-{3-[5-(4-Chloro-phenyl)-[1,3,4]oxadiazol-2-ylmethoxy]-4-methoxy-phenyl}-benzothiazole] | 0/3 | 0/3 | 0/3 | 1/3 |  |  |  |  | mortality with involuntary movements |  |  |  |  |  |  | 
COc1ccc(-c2nc3ccccc3s2)cc1OCc1nnc(-c2ccc([N+](=O)[O-])cc2)o1 [6h, 2-{4-Methoxy-3-[5-(4-nitro-phenyl)-[1,3,4]oxadiazol-2-ylmethoxy]-phenyl}-benzothiazole] | 0/3 | 0/3 | 0/3 | 0/3 |  |  |  |  |  | no neurotoxicity | not depressants | 0.37% | 373.4 ± 3.85^ns |  |  | 
COc1ccc(-c2nc3ccccc3s2)cc1OCc1nnc(C(c2ccccc2)c2ccccc2)o1 [6i, 2-[3-(5-Benzhydryl-[1,3,4]oxadiazol-2-ylmethoxy)-4-methoxy-phenyl]-benzothiazole] | 0/3 | 0/3 | 0/3 | 1/3 |  |  |  |  | mortality with involuntary movements |  |  |  |  |  |  | 
COc1ccc(-c2nc3ccccc3s2)cc1OCc1nnc(-c2cc([N+](=O)[O-])cc([N+](=O)[O-])c2O)o1 [6j, 2-[5-(5-Benzothiazol-2-yl-2-methoxy-phenoxymethyl)-[1,3,4]oxadiazol-2-yl]-4,6-dinitro-phenol] | 0/3 | 0/3 | 0/3 | 0/3 |  |  |  |  |  | no neurotoxicity | not depressants | 0.48% | 368.8 ± 2.63^ns |  |  | 
COc1ccc(-c2nc3ccccc3s2)cc1OCc1nnc(-c2c(C)cccc2C)o1 [6k, 2-{3-[5-(2,6-Dimethylphenyl)-[1,3,4]oxadiazol-2-ylmethoxy]-4-methoxy-phenyl}-benzothiazole] | 0/3 | 0/3 | 0/3 | 1/3 |  |  |  |  | mortality with involuntary movements |  |  |  |  |  |  | 
COc1ccc(-c2nc3ccccc3s2)cc1OCc1nnc(-c2ccc(O)cc2)o1 [6l, 4-[5-(5-Benzothiazol-2-yl-2-methoxy-phenoxymethyl)-[1,3,4]oxadiazol-2-yl]-phenol] | 0/3 | 0/3 | 0/3 | 0/3 |  |  |  |  |  | no neurotoxicity | not depressants | 0.73% | 375.8 ± 3.65^ns |  |  | 
COc1ccc(-c2nc3ccccc3s2)cc1OCc1nnc(-c2ccc(N(C)C)cc2)o1 [6m, {4-[5-(5-Benzothiazol-2-yl-2-methoxy-phenoxymethyl)-[1,3,4]oxadiazol-2-yl]-phenyl}-dimethylamine] | 0/3 | 0/3 | 0/3 | 0/3 | failed to exhibit activity |  |  |  |  |  |  |  |  |  |  | 
COc1ccc(-c2nc3ccccc3s2)cc1OCc1nnc(-c2c(OC)cccc2OC)o1 [6n, 2-{3-[5-(2,6-Dimethoxyphenyl)-[1,3,4]oxadiazol-2-ylmethoxy]-4-methoxy-phenyl}benzothiazole] | 0/3 | 0/3 | 0/3 | 0/3 |  |  |  |  |  |  |  |  |  |  |  | 
CN1C(=O)CN=C(c2ccccc2)c2cc(Cl)ccc21 [diazepam, reference compound] |  |  |  |  |  |  |  |  |  |  |  |  |  | 80.4% | 74.6 ± 2.65 | 
CCC1(c2ccccc2)C(=O)NC(=O)NC1=O [phenobarbital, reference compound] | 0/3 | 0/3 | 0/3 | 0/3 |  | 100 mg/kg | 300 mg/kg |  |  |  |  |  |  |  |  | 100 mg/kg
O=C1NC(=O)C(c2ccccc2)(c2ccccc2)N1 [phenytoin, reference compound] | 0/3 | 0/3 | 0/3 | 0/3 |  | 100 mg/kg | 100 mg/kg |  |  |  |  |  |  |  |  | 
